Screens from PubChem BioAssay.
An excerpt weighted towards active compounds, which were near 2.9% of everything screened.
SENP6 inh: SENP6 protease inhibitors, primary screen, biochemical, luminescence, uHTS; Sentrin-specific protease 6 (Homo sapiens), Q9GZR1; Recombinant SENP6 catalytic domain, aminoluciferin luminescence; inhibition, % at 10 µM; hit rate 1.8% among 330,000; AID 2599, 2010;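 active = inhibition above about 50% at the single tested dose, limit read from the data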;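 note: plate controls were DMSO wells with enzyme for no effect and DMSO wells lacking enzyme for full effect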
Target sequence (Q9GZR1 628-1112 limits assumed): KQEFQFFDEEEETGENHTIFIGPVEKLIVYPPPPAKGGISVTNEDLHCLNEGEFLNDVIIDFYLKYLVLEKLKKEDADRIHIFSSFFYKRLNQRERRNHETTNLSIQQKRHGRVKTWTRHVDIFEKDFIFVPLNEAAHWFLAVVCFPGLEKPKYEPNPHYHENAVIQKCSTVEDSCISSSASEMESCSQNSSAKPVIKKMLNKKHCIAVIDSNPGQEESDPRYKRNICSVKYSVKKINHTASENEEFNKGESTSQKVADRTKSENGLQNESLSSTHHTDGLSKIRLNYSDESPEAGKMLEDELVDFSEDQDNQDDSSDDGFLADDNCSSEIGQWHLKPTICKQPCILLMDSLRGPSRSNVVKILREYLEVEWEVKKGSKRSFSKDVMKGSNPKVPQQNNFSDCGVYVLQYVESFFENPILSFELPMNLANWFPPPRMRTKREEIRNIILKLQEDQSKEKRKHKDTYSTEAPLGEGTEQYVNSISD
HSP90 inh: HSP90 inhibitors, primary screen, cell lysate, luminescence; Heat shock protein HSP 90 (rabbit reticulocyte lysate; luciferase refolding); Rabbit reticulocyte lysate, luciferase refolding luminescence, 3 h; inhibition, % at 5.6 µM; hit rate 0.91% among 290,000;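 active = inhibition above the screen-wide mean plus 3 SD, computed separately per campaign, cut at about 16% in these data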;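 note: 0% = DMSO wells and 100% = 60 µM geldanamycin wells; inhibitors lower the luminescence because luciferase stays unfolded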
SENP8 block-1: SENP8 protease inhibitors, primary screen, biochemical, luminescence; inhibition, % at 10 µM; Sentrin-specific protease 8 (Homo sapiens), Q96LD8; purified SENP8, Z-RLRGG-aminoluciferin cleavage; hit rate 1.2% among 330,000; AID 2540, 2010; in the data active = inhibition above about 50%
Target sequence (Q96LD8 whole entry, looked up): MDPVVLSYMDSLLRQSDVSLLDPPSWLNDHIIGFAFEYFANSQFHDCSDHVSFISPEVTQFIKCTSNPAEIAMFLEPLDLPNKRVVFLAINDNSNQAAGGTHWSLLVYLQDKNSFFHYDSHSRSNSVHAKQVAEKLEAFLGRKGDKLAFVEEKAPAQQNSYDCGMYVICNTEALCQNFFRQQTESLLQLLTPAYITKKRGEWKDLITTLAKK
SENP7 block: SENP7 protease inhibitors, primary screen, biochemical, luminescence, uHTS. hit rate 1.5% among 330,000. recombinant SENP7, Z-RLRGG-aminoluciferin luminescence, 40 min. AID 434973, 2010. Sentrin-specific protease 7 (Homo sapiens), Q9BQF6. inhibition, % at 5 µM;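 active = inhibition above about 50% at the single test dose, limit read from the data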;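 note: plate controls were DMSO with enzyme for no effect and no enzyme buffer wells for full effect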
SENP8 block-2: human SENP8 protease inhibitors, primary screen, biochemical, fluorescence, Nedd8 protein substrate, uHTS. Sentrin-specific protease 8 (Homo sapiens), Q96LD8. recombinant SENP8. inhibition, % at 20 µM. hit rate 0.64% among 360,000; in the data active = inhibition mostly above about 40%, no sharp cut-off; inactive = mostly below about 27%
SENP1 inh: human SENP1 catalytic domain inhibitors, primary screen, biochemical, FRET, uHTS; inhibition, % at 10 µM; Sentrin-specific protease 1 (Homo sapiens), Q9P0U3; hit rate 0.21% among 360,000; AID 624204, 2012; recombinant SENP1 catalytic domain, CyPet-SUMO1-YPet FRET cleavage;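 active = inhibition at least 30% at 10 µM, raw YFP signal under a set limit, fluorescence ratio 0.5 to 1.5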;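 note: 0% = enzyme with DMSO and 100% = no enzyme wells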
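Material – human SENP1 catalytic domain · Input – SENP1 enzyme, 20 pM final · Compound dosing – single concentration of 10 µM compound, 0.5% DMSO final · Timing – enzyme reaction for 50 min at room temperature, dark · Measured by – FRET fluorescence in CFP and YFP emission channels · Control set – no-enzyme wells low, DMSO-plus-enzyme wells high control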
Numbers without * were called inactive; / = not tested or not shown.

SMILES | SENP6 inh | HSP90 inh | SENP8 block-1 | SENP7 block | SENP8 block-2 | SENP1 inh
COc1ccc(NC2CCCN(C(=O)CCN3CCOCC3)C2)cc1 (centres undefined) | / | 3.3 | / | / | 34.6 | 1.5
O=[N+]([O-])c1cc2oc3c(c2c(C=NCc2ccccc2)c1O)CCCC3 | 1.5 | 1.6 | 7.6 | 3.9 | 30.8 | 46.0*
COc1ccc(/C=C2\CN(Cc3ccccc3)C/C(=C\c3ccc(OC)c(O)c3)C2=O)cc1O | -19.4 | 18.5* | 3.1 | -1.4 | 22.9 | -8.5
O=C(Nc1ccc(N2CCCC2)cc1)C(Cl)c1ccccc1 (centres undefined) | 65.7* | -1.5 | 33.9 | -0.7 | 38.5 | 12.1
O=C(c1cnn(-c2ccccc2)c1)c1ccccc1O | 85.1* | 4.6 | 80.8* | 87.5* | 6.8 | -3.4
CC(=O)Nc1ccc(NC(=O)CSc2nnc(-c3ccc4c(c3)OCO4)o2)cc1 | 4.2 | / | -13.5 | -4.0 | -0.8 | 1.4
CN1C(=O)/C(=C/c2ccc(O)c([N+](=O)[O-])c2)N(C)C1=S | 91.4* | -1.3 | 87.4* | 82.6* | 25.8 | 1.5
C[C@@H](c1ccccc1)N1C[C@@H](COCc2ccccc2)Oc2cc(N3CCC[C@@H]3CO)ccc2S1(=O)=O | / | / | / | / | -39.7 | -25.6
O=S(=O)(Nc1nc2ccccc2[nH]1)c1ccc(Cl)cc1 | 4.6 | 1.8 | 2.1 | 0.6 | 3.1 | -0.4
O=C(NCCO)c1nc(C(=O)c2ccccc2)c2ccccc2n1 | 9.8 | / | 10.1 | -2.4 | -0.3 | -1.1
O=C(Nc1ccccc1NC(=O)c1csnn1)c1csnn1 | -13.2 | -1.5 | -4.7 | -5.7 | 5.9 | 0.0
COc1cc(/C=C/C(=O)O)cc(S(=O)(=O)Nc2ccc3nc(C)sc3c2)c1OC | 3.8 | 16.9* | -4.0 | -3.0 | 5.2 | -1.4
O=C(/C(=C(\[O-])c1ccccc1)[n+]1ccc2ccccc2c1)c1ccccc1 | / | -2.0 | / | / | 29.4 | 7.1
CCOC(=O)[C@@H]1[C@H]2COc3ccccc3[C@@H]2N2C(=O)N(c3cccc(F)c3)C(=O)[C@@]12C | -2.7 | / | -13.3 | -0.7 | 3.3 | 1.6
Cc1cc2cc3c(cc2nc1SCC(=O)N1c2ccccc2CC1C)OCO3 (centres undefined) | 0.3 | 16.8* | -2.3 | -5.1 | -5.7 | 1.2
COc1ccc(N(CC(=O)NC2CCCC2)C(=O)CCC(=O)Nc2nc(C)cs2)cc1OC | 15.8 | 0.2 | -0.3 | 6.2 | 7.8 | 0.6
COc1ccc2noc3c2c1C(=O)c1ccccc1-3 | 86.9* | / | 80.1* | 57.0* | 104.8* | -37.5
COC(=O)C[C@H]1C[C@H]2c3cc(NC(=O)C4CCOCC4)ccc3O[C@H]2[C@@H](CO)O1 | / | / | / | / | -10.5 | -0.9
O=S(c1ccc2ccccc2c1)c1cnns1 (centres undefined) | -4.2 | 4.6 | 1.1 | 2.7 | 43.6* | -0.3
O=C1c2ccccc2C(=O)c2c(/C=C/N3CCCCC3)ccnc21 | / | / | / | / | 64.0* | 8.3
Cc1ccc(C)c(S(=O)(=O)N2CCN(C(=O)c3n[nH]c(=O)c4ccccc34)CC2)c1 | -10.4 | / | -12.8 | -4.2 | 4.4 | 0.6
CC1OC(C(C)(C)C)Cc2[nH][nH]c(=O)c21 (centres undefined) | / | / | / | / | 4.5 | 1.9
CC(C)C[C@@]12C(=O)N(c3cccc(F)c3)C(=O)N1[C@H](c1ccc(F)cc1)[C@@H]1C(=O)N(C3CCCCC3)C(=O)[C@@H]12 | -14.4 | / | -7.8 | -2.7 | 15.0 | 1.4
COc1ccc(O)c(C(=O)c2cnn(-c3ccccc3)c2)c1 | 0.2 | -1.9 | 6.8 | -3.3 | -97.7 | -14.5
COc1cc(NC(=S)N2CCCC2)cc(OC)c1 | 0.2 | 16.6* | 6.4 | 0.3 | 6.8 | 2.7
SMILES | SENP6 inh | HSP90 inh | SENP8 block-1 | SENP7 block | SENP8 block-2 | SENP1 inh
CC1CC(C)CN(c2cc(N(C)CCO)c([N+](=O)[O-])c3nonc23)C1 (centres undefined) | -4.4 | 3.4 | 4.0 | 0.8 | 33.7 | 6.6
O=C(Cc1n[nH]c(=O)[nH]c1=O)N/N=C/c1ccccc1 | -9.3 | 0.8 | 1.7 | 1.1 | 10.8 | -1.0
COc1ccc(-c2nc(NC(=O)c3ccco3)sc2C)cc1 | / | / | / | / | -41.4 | 3.3
Cc1nc(-c2ccccc2)sc1-c1ccn[nH]1 | 61.1* | 6.7 | 47.5 | 56.4* | -391.1 | -1.1
ClN=C1C=CC=CC1=NCl | / | / | / | / | 37.9* | -7.3
Cc1nc([N+](=O)[O-])c(Br)n1Cc1ccc(Cl)c(Cl)c1 | / | 0.1 | / | / | 21.6 | 1.9
CCc1ccccc1NC(=O)C1=CN2CCS(=O)(=O)N=C2C=C1 | -10.9 | / | -6.1 | 9.9 | -101.2 | 2.3
O=C(Nc1ccc([N+](=O)[O-])cc1)c1ccc(S(=O)(=O)N2CCCC2)cc1 | 4.3 | -2.3 | -3.0 | -10.6 | 7.6 | 2.2
Oc1c(Br)cc(Br)cc1C=Nc1cccc2ncccc12 | 71.9* | / | 50.2* | 13.8 | -8.0 | -38.2
C[C@]12C=CC(=O)C=C1CC[C@@H]1C2=CC[C@]2(C)[C@@H](C(=O)CN3CCN(c4cc(N5CCCC5)nc(N5CCCC5)n4)CC3)CC[C@@H]12 | 63.9* | / | 75.8* | 30.5 | 22.4 | -66.6
CC(C)CN=Cc1c(O)c([N+](=O)[O-])cc2oc3c(c12)CCCC3 | 22.7 | 0.6 | 16.8 | 7.7 | 31.4 | 32.0*
O=C(Cn1cc(C(=O)c2ccco2)c2ccccc21)NCc1ccco1 | -5.3 | -0.6 | -0.3 | 1.9 | -74.1 | -3.1
Cc1ccc(-n2sc3ccccc3c2=O)cc1 | 93.9* | -1.8 | 85.7* | 76.7* | 13.5 | 0.1
CCN(CC)S(=O)(=O)c1cccc(C(=O)OC2CC(C)OC2=O)c1 (centres undefined) | -13.1 | 16.5* | 4.9 | 3.4 | 14.3 | -1.8
CCc1nc2c(OCCn3cccc3)cccn2c1N(C)C(=O)c1ccccc1F | / | / | / | / | 10.6 | -5.7
O=C1c2ccccc2C(=O)c2c1cccc2N1CCOCC1 | 13.6 | 5.7 | 5.6 | 5.2 | 42.6* | 1.8
COC1=C(N)C(=O)c2nc(C)ccc2C1=O | / | / | / | / | 98.6* | -0.1
CSc1ccc(/C=N/NC(=O)CNc2cccc3ccccc23)cc1 | 73.5* | 5.0 | 47.5 | 40.5 | -295.1 | -39.5
CCCNC(=O)C1CCN(S(=O)(=O)c2ccc3[nH]c(=O)ccc3c2)CC1 | -10.1 | 35.5* | -12.5 | 8.9 | -4.7 | -4.1
COC(=O)c1ccc(OC(=O)CN2C(=O)c3ccccc3C2=O)cc1 | -1.7 | 0.4 | -11.7 | -3.8 | 15.4 | 1.3
COc1ccc2[nH]c3c(=O)n(Cc4ccc(C(=O)N5CCCCCC5)cc4)c(=S)[nH]c3c2c1 | 25.1 | 1.2 | 28.1 | 38.4 | -249.0 | -1.3
